Experimental data collected from several papers.
Target: Serine/threonine-protein kinase 33 (STK33, Homo sapiens, UniProt Q9BYT3)

| Structure (SMILES) | assay | setting | measurement | value |
| --- | --- | --- | --- | --- |
| CCOC(=O)c1c(C)[nH]c(/C=C2\C(=O)Nc3ccccc32)c1C | enzyme activity, inhibitor, radiometric | 0.5 µM | remaining activity | 83.7% |
| Cn1cc(-c2cccc(N3CCc4c(sc5c4CC(C)(C)C5)C3=O)c2CO)cc(Nc2ccncn2)c1=O | enzyme activity, inhibitor | 1 µM | inhibition | 2% |
| COc1cc(Nc2ncc(F)c(Nc3ccc4c(n3)NC(=O)C(C)(C)O4)n2)cc(OC)c1OC | binding | 10 µM | inhibition | 85% |
| CC(C)(C)c1nc2c(s1)c1nc(N)ncc1c1ccc(NS(=O)(=O)c3c(F)cccc3F)c(F)c12 | enzyme activity, inhibitor, radiometric | 1 µM | remaining activity | 82% |
| Cn1cncc1[C@](O)(COc1ccc(C#N)cc1-c1ccc(OC(F)(F)F)cc1)c1ccc(C#N)cc1 | cell-free assay, competition with immobilised ligand | 1 µM | remaining binding | 74% |
| Cc1nn(C)cc1-c1nc2c(N3CCN(Cc4ccc(Cl)cc4)CC3)c(Cl)cnc2[nH]1 | binding, competition with immobilised ligand | 1 µM | remaining binding | 100% |
| Nc1ccc2ncnc(NCCc3ccc(Oc4ccccc4)cc3)c2c1 | enzyme activity, inhibitor, radiometric | 0.5 µM | remaining activity | 101% |
| COc1ncccc1-c1cnn2ccc(N3CCN(C(=O)OC(C)C)CC3)nc12 | binding, competition with immobilised ligand | 1 µM | remaining binding | 100% |
| Nc1ncc(-c2nc(N3CCOCC3)nc(N3CCOCC3)n2)c(C(F)F)n1 | binding, competition with immobilised ligand | 10 µM | remaining binding | 94% |
| CC(C)(C)c1nc(-c2cccc(NS(=O)(=O)c3c(F)cccc3F)c2F)c(-c2ccnc(N)n2)s1 | enzyme activity, inhibitor, radiometric | 1 µM | remaining activity | 76% |
| N#CC1(c2ccccn2)CCN(Cc2cc(C(=O)O)c(=O)n3ccccc23)CC1 | cell-free assay, competition with immobilised ligand | 1 µM | remaining binding | 56% |
| Cn1cc(-c2cc(F)cc(N3CCn4c(cc5c4CCCC5)C3=O)c2CO)cc(Nc2ccc(N3CCN(C4COC4)CC3)cn2)c1=O | enzyme activity, inhibitor | 0.1 µM | inhibition | -5% |
